ChEMBL document CHEMBL1143412, “RSV604, a novel inhibitor of respiratory syncytial virus replication” (Antimicrob Agents Chemother, 2007)
Calls of active or inactive are those of the source. The calls are words filed in the database; no cut-off is given here.

Tests used:
[1] = system: Respiratory syncytial virus; test: Antiviral activity against RSV Long infected human Hep2 cells after 5 days by plaque reduction assay; type: functional, organism-based; details: HEp-2, 120 h
Method in brief: (§1)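 HEp-2 monolayers in six-well plates infected with 0.2 ml of 500 PFU/ml virus. After 2 h, overlaid with DMEM, 2% FBS, 0.6% agarose plus compound dilution series. Incubated 5 days, formaldehyde-fixed, plaques stained with methylene blue or immunostained and counted. Activity expressed as percent of plaques in untreated infected wells.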

[2] = system: Respiratory syncytial virus; test: Antiviral activity against RSV RSS infected human Hep2 cells after 5 days by plaque reduction assay; type: functional, organism-based; details: HEp-2, 120 h; method in brief: as §1
[3] = system: Respiratory syncytial virus; test: Antiviral activity against RSV B infected human Hep2 cells after 5 days by plaque reduction assay; type: functional, organism-based; details: HEp-2, 120 h; method in brief: as §1
[4] = Cytotoxicity against RSV RSS infected human Hep2 cells after 6 days by XTT assay; type: cell-based, HEp-2
[5] = system: Respiratory syncytial virus; test: Antiviral activity against RSV RSS infected human Hep2 cells assessed as reduction of viral antigen synthesis after 3 days by ELISA; type: functional, organism-based; details: HEp-2, 72 h
Method in brief: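 HEp-2 cells seeded at 5 × 10³ per well in DMEM/10% FBS for 24 h, infected with RSV RSS at MOI about 0.02, serial compound dilutions for 3 days. Cells fixed and permeabilised in methanol-acetone, blocked in milk-Tween. Probed with mouse anti-RSV monoclonal then HRP anti-mouse. Developed with o-phenylenediamine/H2O2, absorbance […].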

[6] = system: Respiratory syncytial virus; test: Antiviral activity against RSV RSS infected human Hep2 cells assessed as inhibition of virus-induced cell death after 6 days by XTT assay; type: functional, organism-based; details: HEp-2, 144 h
Method in brief: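 HEp-2 cells seeded at 4 × 10³ per well in DMEM with 10% FBS, infected next day with RSV RSS dosed to give about 80% cytopathic effect by day 6. Serial compound dilutions (top 10 μM, 0.5% DMSO) present throughout. Viability read by XTT reduction after 6 days. EC50 taken as 50% reduction in virus-induced cell death.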

[7] = system: Respiratory syncytial virus; test: Antiviral activity against plaque picked RSV604-resistant RSV RSS from passage 2 in human Hep2 cells by plaque reduction assay; type: functional, organism-based; details: HEp-2; method in brief: as §1
[8] = system: Respiratory syncytial virus; test: Drug resistance, ratio of EC50 for plaque picked RSV604-resistant RSV RSS from passage 2 to EC50 for DMSO-passaged wild type RSV RSS; type: functional
[9] = system: Respiratory syncytial virus; test: Antiviral activity against DMSO-passaged wild type RSV RSS infected human Hep2 cells by plaque reduction assay; type: functional, organism-based; details: HEp-2; method in brief: as §1
[10] = Therapeutic index, CC50 for human Hep2 cells to EC50 for RSV RSS; type: cell-based, HEp-2; details: read-out: Ratio CC50/EC50
Method in brief: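 Ratio of CC50 from uninfected HEp-2 XTT control plates to EC50 from RSV RSS-infected XTT plates, both read after 6 days.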

[11] = system: Respiratory syncytial virus; test: Antiviral activity against plaque picked A-33903-resistant RSV RSS from passage 2 in human Hep2 cells by plaque reduction assay; type: functional, organism-based; details: HEp-2; method in brief: as §1
[12] = system: Respiratory syncytial virus; test: Drug resistance, ratio of EC50 for plaque picked A-33903-resistant RSV RSS from passage 2 to EC50 for DMSO-passaged wild type RSV RSS; type: functional
[13] = Cytotoxicity against RSV RSS infected human Hep2 cells up to 50 uM after 6 days by XTT assay; type: cell-based; details: hep-2, 144 h
Method in brief: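 Uninfected cell-control plates run in parallel with the RSV XTT assay. HEp-2 cells at 4 × 10³ per well in DMEM/10% FBS, serial compound dilutions with 0.5% DMSO, 6 days. Viability by XTT. CC50 is the concentration giving 50% compound-induced cell death.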

[14] = system: Respiratory syncytial virus; test: Antiviral activity against RSV A2 infected human Hep2 cells after 5 days by plaque reduction assay; type: functional, organism-based; details: A2, HEp-2, 120 h; method in brief: as §1
[15] = system: Respiratory syncytial virus; test: Antiviral activity against RSV infected human Hep2 cells assessed as reduction of plaque formation pretreated 2 hrs before viral infection; type: functional, organism-based; details: HEp-2
Method in brief: (§2)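 Plaque reduction in HEp-2 cells with compound added either 2 h before infection or 6 h after. Duplicate wells per dilution. Percent plaque reduction calculated against compound-free infected wells. Four independent experiments.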

[16] = system: Respiratory syncytial virus; test: Antiviral activity against RSV infected human Hep2 cells assessed as reduction of plaque formation treated 6 hrs after viral infection; type: functional, organism-based; details: HEp-2; method in brief: as §2
[17] = system: Respiratory syncytial virus; test: Antiviral activity against RSV infected human Hep2 cells assessed as plaque reduction […] by plaque reduction assay; type: functional, HEp-2; design: scale not given: the % may be the effect or the level left

COc1cc(S(C)(=O)=O)ccc1C(=O)N[C@H]1N=C(c2ccccc2)c2ccccc2NC1=O
EC50 [1]: 0.39 µM
EC50 [2]: 0.5 µM
EC50 [3]: 0.43 µM
CC50 at 144 h [4]: > 50 µM
EC50 [5]: 1.3 µM
EC50 [6]: 0.5 µM
EC50 [7]: 16.9 µM
fold change (FC) [8]: 42.3
EC50 [9]: 0.4 µM
selectivity ratio [10]: > 100

CC(=O)NC1N=C(c2ccccc2)c2ccccc2NC1=O (stereo unspecified)
EC50 [11]: 27.6 µM
fold change (FC) [12]: 3.1
Activity [13]: Non-toxic
EC50 [1]: 7.2 µM
EC50 [2]: 9.7 µM
EC50 [3]: 3.5 µM
CC50 at 144 h [4]: > 50 µM
EC50 [5]: 10.1 µM
EC50 [6]: 9.6 µM
EC50 [7]: > 100 µM
fold change (FC) [8]: >12.3
EC50 [9]: 8.1 µM
selectivity ratio [10]: > 5
EC50 [14]: 15.1 µM

NC(=O)c1ncn([C@@H]2O[C@H](CO)[C@@H](O)[C@H]2O)n1 [RIBAVIRIN]
EC50 [1]: 16.8 µM
EC50 [2]: 13.3 µM
EC50 [3]: 29 µM
EC50 [5]: 25.3 µM
EC50 [6]: 11.5 µM
EC50 [7]: 17.6 µM
fold change (FC) [8]: 0.85
EC50 [9]: 20.7 µM
EC50 [14]: 19 µM

O=c1n(Cc2nc3ccccc3n2CCCCO)c2cnccc2n1C1CC1
Activity [15]: Active
Activity [16]: inactive
Activity [17]: 50%
